Experimental data: PMC9891086 (RSC Advances, 2023)

Key:
[1] = biological target: T1, COX-2 (Homo sapiens, UniProt P35354); experiment: biochemical
T1 sequence (P35354 18-604): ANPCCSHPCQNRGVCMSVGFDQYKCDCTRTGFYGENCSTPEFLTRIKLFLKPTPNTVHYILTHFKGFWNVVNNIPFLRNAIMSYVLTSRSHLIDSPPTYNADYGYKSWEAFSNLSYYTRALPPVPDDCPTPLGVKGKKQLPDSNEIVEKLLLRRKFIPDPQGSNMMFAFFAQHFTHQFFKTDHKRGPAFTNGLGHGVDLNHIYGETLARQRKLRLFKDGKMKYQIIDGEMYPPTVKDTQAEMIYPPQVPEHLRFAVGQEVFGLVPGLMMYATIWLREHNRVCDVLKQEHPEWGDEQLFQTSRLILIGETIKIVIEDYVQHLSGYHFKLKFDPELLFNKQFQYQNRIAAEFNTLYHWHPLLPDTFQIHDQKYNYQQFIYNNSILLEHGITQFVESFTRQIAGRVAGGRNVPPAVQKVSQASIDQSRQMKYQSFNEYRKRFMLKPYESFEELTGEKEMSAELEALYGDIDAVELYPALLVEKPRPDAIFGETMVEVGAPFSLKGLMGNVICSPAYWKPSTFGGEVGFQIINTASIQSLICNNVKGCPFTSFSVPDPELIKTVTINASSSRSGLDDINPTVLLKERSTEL

[2] = test system: HepG2 cells; experiment: MTT cytotoxic activity assay against HepG2 cells; type: cell-based; conditions: Homo sapiens, HepG2, 48 h, read-out: IC50 inhibitory effect on HepG2 cells
In short: (§1)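 Cells seeded at 5 × 10^3 per well and grown 24 h, then exposed to a range of test compound concentrations for 48 h. Vehicle control was 0.1% DMSO and the positive control was adriamycin (10 μM). MTT was added from a 5 mg mL−1 stock for 4 h, and formazan was dissolved in DMSO. Viability was read at 490 nm, in three replicates per treatment.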

[3] = test system: Caco-2 cells; experiment: MTT cytotoxic activity assay against Caco-2 cells; type: cell-based; conditions: Homo sapiens, Caco-2, 48 h, read-out: IC50 inhibitory effect on Caco-2 cells
In short: as §1

IC50 [1] [µM]	SMILES	IC50 [2] [µM]	IC50 [3] [µM]
67.9 ± 6.21	CC[C@H](CC[C@@H](C)[C@H]1CC[C@H]2[C@@H]3CC(=O)C4=CC(=O)CC[C@]4(C)[C@H]3CC[C@]12C)C(C)C [Compound 3, stigmast-4-en-3,6-dione]	–	–
146 ± 11	O=c1cc[nH]c(=O)[nH]1 [Compound 21, uracil]	78.5 ± 4.41	86 ± 2.96
123 ± 10.5	COc1cc(O)c(C(C)=O)c(OC)c1 [Compound 5, xanthoxylin]	8.21 ± 1.12	–

Continued, compound first:

SMILES	IC50 [1] [µM]	IC50 [2] [µM]	IC50 [3] [µM]
N[C@H]1CCC=C[C@H]1C(=O)O [Compound 14, (1R,6S)-6-aminocyclohex-2-ene-1-carboxylic acid]	19.3 ± 3.58	–	–
O=C1N[C@@H](O)C(O)=C1O [Compound 23, (S)-3,4,5-trihydroxy-1H-pyrrol-2 (5H)-one]	149 ± 10	–	–
OCc1ccccc1O[C@@H]1O[C@H](CO)[C@@H](O)[C@H](O)[C@H]1O [Compound 25, salicin]	162 ± 10	–	–
c1cncc([C@@H]2CCCCN2)c1 [Compound 15, anabasine]	150 ± 11	–	–
CCCCCCCCC/C=C\CCCCCCCCC(=O)O [Compound 1, cis-10-eicosaenoic acid]	10.8 ± 0.3	25 ± 1.08	–
Oc1ccccc1CN1CCCC[C@H]1c1cccnc1 [Compound 16, (2S)-N-hydroxybenzylanabasine]	24.2 ± 1.2	–	–
